Published values collected from several papers.
Target: Receptor-interacting serine/threonine-protein kinase 2 (RIPK2, Homo sapiens, UniProt O43353)

CC(=O)N1CCC(c2ccc(C(=O)NC(=N)N)cc2C(F)(F)F)CC1  remaining binding (cell-free assay, competition with immobilised ligand; 1 µM): 100%
O=C(Nc1cnn(-c2csc(C(=O)NC3COC3)c2)c1)Nc1ccccc1Cl  remaining activity (enzyme activity, inhibitor; 5 µM): 120%
CNCc1ccccc1-c1csc([C@@H](C)Nc2nc(C)nc3cc(OC)c(OC)cc23)c1  remaining binding (cell-free assay, competition with immobilised ligand; 1 µM): 100%
FC(F)(F)Oc1cccc(-c2cnc3ccc(-c4ccncc4)nn23)c1  activity vs control (enzyme activity, inhibitor, radiometric; 5 µM): 22%
Cc1ccc(C(=O)NCc2ccsc2)cc1C#Cc1cn(C(C)C)c2ncnc(N)c12  activity vs control (enzyme activity, inhibitor; 1 µM): 14%
Cc1ccc(C(=O)Nc2ccc(CN3CCN(C)CC3)c(C(F)(F)F)c2)cc1C#Cc1cnc2cccnn12  remaining activity (enzyme activity, inhibitor; 23.5 nM): 43%
CCN(CC)CCNC(=O)c1c(C)[nH]c(/C=C2\C(=O)Nc3ccc(F)cc32)c1C  inhibition (enzyme activity, inhibitor; 10 µM): 24%
C[C@H](c1ccc(F)cc1)N(Cc1cccc(C(=O)O)c1)C(=O)c1cnc2ccccc2c1  remaining binding (cell-free assay, competition with immobilised ligand; 1 µM): 82%
Nc1ncnc2occ(-c3ccc(NC(=O)Nc4cc(C(F)(F)F)ccc4F)cc3)c12  remaining signal (cell-free assay, inhibitor; 20 µM): 4.2%
CNC(=O)c1cc(Oc2ccc(NC(=O)Nc3ccc(Cl)c(C(F)(F)F)c3)cc2)ccn1  remaining signal (cell-free assay; 0.5 µM): 86.2%
Cn1c(=O)n(-c2ccc(C(C)(C)C#N)cc2)c2c3cc(-c4cnc5ccccc5c4)ccc3ncc21  remaining activity (enzyme activity, inhibitor; 10 µM): 28%
CC(=O)c1c(NS(C)(=O)=O)c2cc(-c3ccc(Cl)cc3)c(-c3ccc(Cl)cc3Cl)nc2n(C)c1=O  remaining binding (cell-free assay, competition with immobilised ligand; 1 µM): 96%
Cc1ccc(Nc2nccc(N(C)c3ccc4c(C)n(C)nc4c3)n2)cc1S(N)(=O)=O  remaining activity (enzyme activity, inhibitor; 0.5 µM): 68.2%
CCCS(=O)(=O)Nc1ccc(F)c(C(=O)c2c[nH]c3ncc(-c4ccc(Cl)cc4)cc23)c1F  inhibition (enzyme activity, inhibitor; 1 µM): < 10%
C[C@@H]1CCN(C(=O)CC#N)C[C@@H]1N(C)c1ncnc2[nH]ccc12  remaining signal (cell-free assay, inhibitor; 0.5 µM): 113%
Cc1ccc(NC(=O)c2ccc(C)c(C(F)(F)F)c2)cc1C#Cc1nn(C2CCC(O)CC2)c2ncnc(N)c12 (centres unmarked)  remaining signal (cell-free assay; 10 µM): 21%
CC(C)(C)c1nc2c(s1)c1nc(N)ncc1c1ccc(NS(=O)(=O)c3c(F)cccc3F)c(F)c12  remaining activity (enzyme activity, inhibitor, radiometric; 1 µM): 70%
CC(C)(O)[C@H]1CC[C@H](Nc2ccc3ncc(-c4cccc(C(F)(F)F)c4)n3n2)CC1  remaining activity (enzyme activity, inhibitor; 1 µM): 28.1%
COc1ccc2c(c1)O[C@H](c1ccc(OC)c(OC)c1)C[C@@H]2NC(=O)C1(c2ccc3c(c2)OC(F)(F)O3)CC1  remaining binding (cell-free assay, competition with immobilised ligand; 1 µM): 100%
CCCOc1ccc(OC)c(F)c1C(=O)c1ccc(C(=O)N[C@@H]2CNC[C@H]2NC(=O)c2ccc3[nH]ncc3c2)cc1  remaining activity (enzyme activity, inhibitor; 10 µM): 91%
Cn1cnc(Br)c1C1=CN(c2ncnc3[nH]cnc23)CCS1  inhibition (enzyme activity, inhibitor, radiometric; 2 µM): 34%
Cc1nccc(COC(=O)N2C[C@@H]3[C@@H](CNC(=O)c4ccc5[nH]nnc5c4)[C@@H]3C2)n1  remaining binding (cell-free assay, competition with immobilised ligand; 1 µM): 100%
O=C1NC(=O)c2cc(Nc3ccc(F)cc3)c(Nc3ccc(F)cc3)cc21  remaining signal (cell-free assay; 0.5 µM): 95%
Oc1cccc(-c2nc(N3CCOCC3)c3oc4ncccc4c3n2)c1  remaining activity (enzyme activity, inhibitor; 10 µM): 72%
CCS(=O)(=O)c1cc2cc(C[C@@](O)(CC(C)(C)c3ccc(F)cc3C(N)=O)C(F)(F)F)[nH]c2cn1  remaining binding (cell-free assay, competition with immobilised ligand; 1 µM): 100%
COc1cc(/C=C/C(=O)CC(=O)/C=C/c2ccc(O)c(OC)c2)ccc1O  activity vs control (enzyme activity, inhibitor; 1 µM): 16%
CCCOc1ccc([C@H]2[C@H](C(=O)O)[C@@H](c3ccc4c(c3)OCO4)CN2CC(=O)Nc2c(CC)cccc2CC)cc1  remaining binding (cell-free assay, competition with immobilised ligand; 1 µM): 100%
CNCc1ccc(-c2cc(-c3nc(-c4ccc(S(=O)(=O)C(C)C)cc4)cnc3N)on2)cc1  inhibition (enzyme activity, inhibitor; 2 µM): 26%
COc1cc(Nc2cnc(C#N)c(O[C@H](C)CN(C)C)n2)ncc1-c1cnn(C)c1  remaining activity (enzyme activity, inhibitor, radiometric; 1 µM): 97%
